Test results published in ChEMBL document CHEMBL5131563, “Accelerated Identification of Cell Active KRAS Inhibitory Macrocyclic Peptides using Mixture Libraries and Automated Ligand Identification System (ALIS) Technology” (J Med Chem, 2022).
*1 amine or outer side, *2 acyl side, *3 side chain or, on linkers, in order; H or OH if unused. Where a SMILES comes first, the peptide text is derived from it. Bridges are numbered along the chain shown (N, C = ends). [ ]: non-standard residue; d: D form. X1 = O=C([C@@H]1[C@H](c2ccccc2)CCN1[*:1])[*:2]; Pro(3R-Ph) = O=C(O)[C@H]1NCC[C@@H]1c1ccccc1; Bip = N[C@@H](Cc1ccc(-c2ccccc2)cc1)C(=O)O; Lys(N3) = [N-]=[N+]=NCCCC[C@H](N)C(=O)O; Ala(cPent) = N[C@@H](CC1CCCC1)C(=O)O; hPhe = N[C@@H](CCc1ccccc1)C(=O)O; Cha = N[C@@H](CC1CCCCC1)C(=O)O; hLeu = CC(C)CC[C@H](N)C(=O)O; Nva = CCC[C@H](N)C(=O)O

Columns and labels:
GTPase KRas [1] = target: T1, GTPase KRas (Homo sapiens, UniProt P01116, G12D); assay: Inhibition of recombinant biotinylated KRAS G12D mutant (unknown origin) assessed as inhibition of SOS-catalyzed nucleotide exchange preincubated for 60 mins followed by addition of human SOS protein and unlabeled GTP and measured after 60 mins by TR-FRET analysis
How it was run: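 Biotinylated KRAS G12D was treated in EDTA buffer (1 h, RT), then loaded at 90 nM with 900 nM Bodipy-GDP and 15 nM Tb-streptavidin in Mg2+ buffer, HEPES pH 7.5 (6 h, RT). It was used at 1.5 nM assay solution with a 10-point, 3-fold DMSO compound series for 60 min at RT. A solution of 120 nM human SOS plus GTP was added for 60 min. The read-out was TR-FRET at 520/495 nm, normalized to DMSO and saturating-inhibitor controls, with a 4-parameter fit.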

[2] = Stability in human HeLa cell homogenate assessed as half life by LC-MS/MS analysis; assay type: ADME, cell-based
How it was run: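 HeLa cells suspended at 1 × 10^6 cells/mL, probe-sonicated on ice until homogeneous, stored frozen at –20 °C. Peptides incubated with homogenate (1 × 10^6 cells/mL equivalent); peptide loss over time quantified by LC-MS/MS to derive t1/2.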

GTPase KRas [3] = target: T1, GTPase KRas; assay: Inhibition of KRAS in human ASPC1 cells harboring KRAS G12D mutant assessed as inhibition of ERK phosphorylation incubated for 2 hrs by AlphaScreen-based […] assay; assay type: cell-based
How it was run: (§1)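 AsPC-1 cells (KRAS G12D) were seeded at 15 000 cells/well in phenol-red-free RPMI with 10% FBS and 25 mM HEPES, then incubated overnight at 37 °C and 5% CO2. Medium was switched to serum-free before dosing. Cells were given a dose–response titration for 2 or 18 h at 37 °C, washed and lysed with protease inhibitors. Phospho-ERK and total ERK were read by AlphaScreen SureFire multiplex, using the pERK/total ERK ratio. Curves were fit with a 4-parameter logistic.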

GTPase KRas [4] = target: T1, GTPase KRas; assay: Inhibition of KRAS in human ASPC1 cells harboring KRAS G12D mutant assessed as inhibition of ERK phosphorylation incubated for 18 hrs by AlphaScreen-based […] assay; assay type: cell-based; how it was run: as §1
HeLa [5] = assay: Cell permeability in human HeLa cells transfected with NanoLuc-HaloTag vector incubated for 4 hrs followed by treated with NanoBret618-azide ligand by NanoClick assay; assay type: ADME, cell-based
HeLa [6] = assay: Cell permeability in human HeLa cells transfected with NanoLuc-HaloTag vector incubated for 18 hrs followed by treated with NanoBret618-azide ligand by NanoClick assay; assay type: ADME, cell-based

T1 sequence (P01116 whole entry G12D): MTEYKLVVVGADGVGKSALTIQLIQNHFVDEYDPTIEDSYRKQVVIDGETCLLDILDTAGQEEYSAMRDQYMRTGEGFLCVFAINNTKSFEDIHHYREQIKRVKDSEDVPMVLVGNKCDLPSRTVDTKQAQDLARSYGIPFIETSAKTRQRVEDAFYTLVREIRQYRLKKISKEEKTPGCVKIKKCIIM

CC[C@H](C)[C@@H]1NC(=O)[C@H](Cc2ccc(-c3ccccc3)cc2)NC(=O)[C@H](CC(C)C)NC(=O)[C@@H]2[C@H](c3ccccc3)CCN2C(=O)[C@@H](NC(=O)[C@H](CCCNC(=N)N)NC(=O)[C@H](CCCNC(=N)N)NC(=O)[C@H](CCCCN=[N+]=[N-])NC(C)=O)CSSC[C@@H](C(=O)N[C@@H](CCCNC(=N)N)C(=O)N[C@@H](CCCNC(=N)N)C(N)=O)NC(=O)[C@H](C(C)C)NC(=O)[C@@H]2CCCN2C(=O)[C@H](CC(=O)O)NC(=O)[C@H](Cc2ccc(O)cc2)NC(=O)[C@H](CO)NC1=O
IC50 (GTPase KRas [1]): < 0.001 µM
half-life [2]: > 372 min
IC50 (GTPase KRas [3]): 2.7 µM
IC50 (GTPase KRas [4]): 19 µM
EC50 (HeLa [5]): 7.32 µM
EC50 (HeLa [6]): 0.199 µM

CC[C@H](C)[C@@H]1NC(=O)[C@H](Cc2ccc(-c3ccccc3)cc2)NC(=O)[C@H](CC(C)C)NC(=O)[C@@H]2[C@@H](c3ccccc3)CCN2CC(=O)[C@@H](NC(=O)[C@H](CCCNC(=N)N)NC(=O)[C@H](CCCNC(=N)N)NC(C)=O)CSSC[C@@H](C(=O)N[C@@H](CCCNC(=N)N)C(=O)N[C@@H](CCCNC(=N)N)C(N)=O)NC(=O)[C@H](C(C)C)NC(=O)[C@@H]2CCCN2C(=O)[C@H](CC(=O)O)NC(=O)[C@H](Cc2ccc(O)cc2)NC(=O)[C@H](CO)NC1=O
IC50 (GTPase KRas [1]): < 0.001 µM
half-life [2]: > 372 min
IC50 (GTPase KRas [3]): 3.3 µM
IC50 (GTPase KRas [4]): 33 µM

CC[C@H](C)[C@@H]1NC(=O)[C@H](CC2CCCCC2)NC(=O)[C@H](CC(C)C)NC(=O)[C@@H]2CCCN2C(=O)[C@@H](NC(=O)[C@H](CCCNC(=N)N)NC(=O)[C@H](CCCNC(=N)N)NC(C)=O)CSSC[C@@H](C(=O)N[C@@H](CCCNC(=N)N)C(=O)N[C@@H](CCCNC(=N)N)C(N)=O)NC(=O)[C@H](C(C)C)NC(=O)[C@@H]2CCCN2C(=O)[C@H](CC(=O)O)NC(=O)[C@H](Cc2ccc(O)cc2)NC(=O)[C@H](CO)NC1=O (Ac-RRCPL[Cha]ISYDPVCRR-NH2; disulfide 3-13)
IC50 (GTPase KRas [1]): 0.161 µM
half-life [2]: 21 min

CC(=O)N[C@@H](CCCNC(=N)N)C(=O)N[C@@H](CCCNC(=N)N)C(=O)N[C@H]1CSSC[C@@H](C(=O)N[C@@H](CCCNC(=N)N)C(=O)N[C@@H](CCCNC(=N)N)C(N)=O)NC(=O)[C@H](C(C)C)NC(=O)[C@@H]2CCCN2C(=O)[C@H](CC(=O)O)NC(=O)[C@H](Cc2ccc(O)cc2)NC(=O)[C@H](CO)NC(=O)[C@H](CC2CCCC2)NC(=O)[C@H](CC2CCCCC2)NC(=O)[C@H](CC(C)C)NC(=O)[C@@H]2CCCN2C1=O (Ac-RRCPL[Cha][Ala(cPent)]SYDPVCRR-NH2; disulfide 3-13)
IC50 (GTPase KRas [1]): > 11.1 µM
half-life [2]: 21 min

CCC[C@@H]1NC(=O)[C@H](CC2CCCCC2)NC(=O)[C@H](CC(C)C)NC(=O)[C@@H]2CCCN2C(=O)[C@@H](NC(=O)[C@H](CCCNC(=N)N)NC(=O)[C@H](CCCNC(=N)N)NC(C)=O)CSSC[C@@H](C(=O)N[C@@H](CCCNC(=N)N)C(=O)N[C@@H](CCCNC(=N)N)C(N)=O)NC(=O)[C@H](C(C)C)NC(=O)[C@@H]2CCCN2C(=O)[C@H](CC(=O)O)NC(=O)[C@H](Cc2ccc(O)cc2)NC(=O)[C@H](CO)NC1=O (Ac-RRCPL[Cha][Nva]SYDPVCRR-NH2; disulfide 3-13)
IC50 (GTPase KRas [1]): > 11.1 µM
half-life [2]: 27 min

CC(=O)N[C@@H](CCCNC(=N)N)C(=O)N[C@@H](CCCNC(=N)N)C(=O)N[C@H]1CSSC[C@@H](C(=O)N[C@@H](CCCNC(=N)N)C(=O)N[C@@H](CCCNC(=N)N)C(N)=O)NC(=O)[C@H](C(C)C)NC(=O)[C@@H]2CCCN2C(=O)[C@H](CC(=O)O)NC(=O)[C@H](Cc2ccc(O)cc2)NC(=O)[C@H](CO)NC(=O)[C@H](CCC(C)C)NC(=O)[C@H](CC2CCCCC2)NC(=O)[C@H](CC(C)C)NC(=O)[C@@H]2CCCN2C1=O (Ac-RRCPL[Cha][hLeu]SYDPVCRR-NH2; disulfide 3-13)
IC50 (GTPase KRas [1]): > 11.1 µM
half-life [2]: 25 min

CC[C@H](C)[C@@H]1NC(=O)[C@H](CCc2ccccc2)NC(=O)[C@H](CC(C)C)NC(=O)[C@@H]2CCCN2C(=O)[C@@H](NC(=O)[C@H](CCCNC(=N)N)NC(=O)[C@H](CCCNC(=N)N)NC(C)=O)CSSC[C@@H](C(=O)N[C@@H](CCCNC(=N)N)C(=O)N[C@@H](CCCNC(=N)N)C(N)=O)NC(=O)[C@H](C(C)C)NC(=O)[C@@H]2CCCN2C(=O)[C@H](CC(=O)O)NC(=O)[C@H](Cc2ccc(O)cc2)NC(=O)[C@H](CO)NC1=O (Ac-RRCPL[hPhe]ISYDPVCRR-NH2; disulfide 3-13)
IC50 (GTPase KRas [1]): 1.39 µM
half-life [2]: 37 min

CC(=O)N[C@@H](CCCNC(=N)N)C(=O)N[C@@H](CCCNC(=N)N)C(=O)N[C@H]1CSSC[C@@H](C(=O)N[C@@H](CCCNC(=N)N)C(=O)N[C@@H](CCCNC(=N)N)C(N)=O)NC(=O)[C@H](C(C)C)NC(=O)[C@@H]2CCCN2C(=O)[C@H](CC(=O)O)NC(=O)[C@H](Cc2ccc(O)cc2)NC(=O)[C@H](CO)NC(=O)[C@H](CC2CCCC2)NC(=O)[C@H](CCc2ccccc2)NC(=O)[C@H](CC(C)C)NC(=O)[C@@H]2CCCN2C1=O (Ac-RRCPL[hPhe][Ala(cPent)]SYDPVCRR-NH2; disulfide 3-13)
IC50 (GTPase KRas [1]): > 11.1 µM
half-life [2]: 16 min

CCC[C@@H]1NC(=O)[C@H](CCc2ccccc2)NC(=O)[C@H](CC(C)C)NC(=O)[C@@H]2CCCN2C(=O)[C@@H](NC(=O)[C@H](CCCNC(=N)N)NC(=O)[C@H](CCCNC(=N)N)NC(C)=O)CSSC[C@@H](C(=O)N[C@@H](CCCNC(=N)N)C(=O)N[C@@H](CCCNC(=N)N)C(N)=O)NC(=O)[C@H](C(C)C)NC(=O)[C@@H]2CCCN2C(=O)[C@H](CC(=O)O)NC(=O)[C@H](Cc2ccc(O)cc2)NC(=O)[C@H](CO)NC1=O (Ac-RRCPL[hPhe][Nva]SYDPVCRR-NH2; disulfide 3-13)
IC50 (GTPase KRas [1]): > 11.1 µM
half-life [2]: 15 min

CC(=O)N[C@@H](CCCNC(=N)N)C(=O)N[C@@H](CCCNC(=N)N)C(=O)N[C@H]1CSSC[C@@H](C(=O)N[C@@H](CCCNC(=N)N)C(=O)N[C@@H](CCCNC(=N)N)C(N)=O)NC(=O)[C@H](C(C)C)NC(=O)[C@@H]2CCCN2C(=O)[C@H](CC(=O)O)NC(=O)[C@H](Cc2ccc(O)cc2)NC(=O)[C@H](CO)NC(=O)[C@H](CCC(C)C)NC(=O)[C@H](CCc2ccccc2)NC(=O)[C@H](CC(C)C)NC(=O)[C@@H]2CCCN2C1=O (Ac-RRCPL[hPhe][hLeu]SYDPVCRR-NH2; disulfide 3-13)
IC50 (GTPase KRas [1]): > 11.1 µM
half-life [2]: 14 min

CC[C@H](C)[C@@H]1NC(=O)[C@H](Cc2ccc(-c3ccccc3)cc2)NC(=O)[C@H](CC(C)C)NC(=O)[C@@H]2[C@H](c3ccccc3)CCN2C(=O)[C@@H](NC(=O)[C@H](CCCNC(=N)N)NC(=O)[C@H](CCCNC(=N)N)NC(C)=O)CSSC[C@@H](C(=O)N[C@@H](CCCNC(=N)N)C(=O)N[C@@H](CCCNC(=N)N)C(N)=O)NC(=O)[C@H](C(C)C)NC(=O)[C@@H]2CCCN2C(=O)[C@H](CC(=O)O)NC(=O)[C@H](Cc2ccc(O)cc2)NC(=O)[C@H](CO)NC(=O)[C@H](C)NC1=O (Ac-RRC[X1]L[Bip]IASYDPVCRR-NH2; disulfide 3-14)
IC50 (GTPase KRas [1]): < 0.001 µM
half-life [2]: > 372 min
IC50 (GTPase KRas [3]): 3.8 µM
IC50 (GTPase KRas [4]): 3.9 µM

CC(=O)N[C@@H](CCCCN=[N+]=[N-])C(=O)N[C@@H](CCCNC(=N)N)C(=O)N[C@@H](CCCNC(=N)N)C(=O)N[C@H]1CSSC[C@@H](C(=O)N[C@@H](CCCNC(=N)N)C(=O)N[C@@H](CCCNC(=N)N)C(N)=O)NC(=O)[C@H](C(C)C)NC(=O)[C@@H]2CCCN2C(=O)[C@H](CC(=O)O)NC(=O)[C@H](Cc2ccc(O)cc2)NC(=O)[C@H](CO)NC(=O)[C@H](C)NC(=O)[C@H](Cc2ccc(-c3ccccc3)cc2)NC(=O)[C@H](CC(C)C)NC(=O)[C@@H]2[C@@H](c3ccccc3)CCN2C1=O (Ac-[Lys(N3)]RRC[Pro(3R-Ph)]L[Bip]ASYDPVCRR-NH2; disulfide 4-14)
IC50 (GTPase KRas [1]): < 0.001 µM
half-life [2]: > 372 min
IC50 (GTPase KRas [3]): 6.2 µM
IC50 (GTPase KRas [4]): 6.8 µM
EC50 (HeLa [5]): 1.49 µM
EC50 (HeLa [6]): 0.148 µM
